In ChEMBL document CHEMBL4715728, “New bifunctional antioxidant/σ1 agonist ligands: Preliminary chemico-physical and biological evaluation” (Bioorg Med Chem, 2016):
Calls of active or inactive are those of the source. The rule behind the calls is not given here.

How the values were obtained:
[1] = Antioxidant activity in Sprague-Dawley rat Cerebral cortex neuron assessed as total antioxidant capacity by measuring trolox equivalents at 10 uM after 24 hrs; type: functional
Outline: (§1)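 Primary cerebral cortex neurons from rat fetuses, grown on poly-D-lysine in neurobasal medium with fetal calf serum (5% CO2, 37 °C), tested after 8 days in culture. Compounds in DMSO (0.5%) or sterile water were added and incubated 24 h at 37 °C. Cells were washed in ice-cold PBS and homogenized in 0.9% saline. Intracellular TAC (Trolox equiv.) and TOS (H2O2 equiv.) were read by kit. Ascorbic acid 10 µM (TAC) and H2O2 25 µM (TOS) served as positive controls. Four independent experiments.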

[2] = Cytotoxicity against Sprague-Dawley rat Cerebral cortex neuron assessed as cell viability at 10 uM incubated for 24 hrs by MTT assay relative to control; type: tissue-based; details: cerebral cortex neurons, read-out: Activity
Outline: (§2)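 Primary fetal rat cortical neurons, matured 8 days, treated 24 h at 37 °C with compound (0.1–100 µM; 0.5% DMSO or water vehicle). MTT 0.7 mg/ml was then added for 30 min at 37 °C, and formazan was extracted with isopropanol/formic acid (95:5) and read at 560 nm. Untreated control was set as 100% viability. Four independent experiments.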

[3] = Cytotoxicity against Sprague-Dawley rat Cerebral cortex neuron assessed as LDH activity at 10 uM incubated for 24 hrs by LDH assay; type: tissue-based
Outline: (§3)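 Primary fetal rat cortical neurons, matured 8 days on poly-D-lysine, exposed 24 h at 37 °C to compound (0.1–100 µM; DMSO 0.5% or water vehicle). LDH released into 100 µl culture medium was measured by kit as the rate of NAD+ reduction (absorbance increase at 490 nm). Positive control was mitomycin C. Four independent experiments.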

[4] = Cytotoxicity against Sprague-Dawley rat Cerebral cortex neuron assessed as LDH activity at 0.1 uM incubated for 24 hrs by LDH assay (reference value: […]); type: tissue-based; outline: as §3
[5] = Cytotoxicity against Sprague-Dawley rat Cerebral cortex neuron assessed as LDH activity at 25 uM incubated for 24 hrs by LDH assay (reference value: […]); type: tissue-based; outline: as §3
[6] = Antioxidant activity in Sprague-Dawley rat Cerebral cortex neuron assessed as total oxidative stress level by measuring H2O2 equivalents at 25 uM after 24 hrs (reference value: 2.3 +/- 0.3 umol/L); type: functional; outline: as §1
[7] = Cytotoxicity against Sprague-Dawley rat Cerebral cortex neuron assessed as cell viability at 0.1 uM incubated for 24 hrs by MTT assay relative to control; type: tissue-based; details: cerebral cortex neurons, read-out: Activity; outline: as §2
[8] = Cytotoxicity against Sprague-Dawley rat Cerebral cortex neuron assessed as cell viability at 100 uM incubated for 24 hrs by MTT assay relative to control; type: tissue-based; details: cerebral cortex neurons, read-out: Activity; outline: as §2
[9] = Antioxidant activity in Sprague-Dawley rat Cerebral cortex neuron assessed as total antioxidant capacity by measuring trolox equivalents at 0.1 uM after 24 hrs; type: functional; outline: as §1
[10] = Cytotoxicity against Sprague-Dawley rat Cerebral cortex neuron assessed as LDH activity at 1 uM incubated for 24 hrs by LDH assay (reference value: […]); type: tissue-based; outline: as §3
[11] = Cytotoxicity against Sprague-Dawley rat Cerebral cortex neuron assessed as LDH activity at 100 uM incubated for 24 hrs by LDH assay (reference value: […]); type: tissue-based; outline: as §3
[12] = Antioxidant activity in Sprague-Dawley rat Cerebral cortex neuron assessed as total antioxidant capacity by measuring trolox equivalents at 25 uM after 24 hrs; type: functional; outline: as §1
[13] = Cytotoxicity against Sprague-Dawley rat Cerebral cortex neuron assessed as LDH activity at 50 uM incubated for 24 hrs by LDH assay (reference value: […]); type: tissue-based; outline: as §3
[14] = Antioxidant activity in Sprague-Dawley rat Cerebral cortex neuron assessed as total oxidative stress level by measuring H2O2 equivalents at 1 uM after 24 hrs (reference value: 2.3 +/- 0.3 umol/L); type: functional; outline: as §1
[15] = Antioxidant activity in Sprague-Dawley rat Cerebral cortex neuron assessed as total antioxidant capacity by measuring trolox equivalents at 1 uM after 24 hrs; type: functional; outline: as §1
[16] = Antioxidant activity in Sprague-Dawley rat Cerebral cortex neuron assessed as total antioxidant capacity by measuring trolox equivalents at 100 uM after 24 hrs; type: functional; outline: as §1
[17] = Cytotoxicity against Sprague-Dawley rat Cerebral cortex neuron assessed as cell viability at 25 uM incubated for 24 hrs by MTT assay relative to control; type: tissue-based; details: cerebral cortex neurons, read-out: Activity; outline: as §2
[18] = Antioxidant activity in Sprague-Dawley rat Cerebral cortex neuron assessed as total oxidative stress level by measuring H2O2 equivalents at 100 uM after 24 hrs (reference value: 2.3 +/- 0.3 umol/L); type: functional; outline: as §1
[19] = Antioxidant activity in Sprague-Dawley rat Cerebral cortex neuron assessed as total oxidative stress level by measuring H2O2 equivalents at 10 uM after 24 hrs (reference value: 2.3 +/- 0.3 umol/L); type: functional; outline: as §1
[20] = Cytotoxicity against Sprague-Dawley rat Cerebral cortex neuron assessed as cell viability at 1 uM incubated for 24 hrs by MTT assay relative to control; type: tissue-based; details: cerebral cortex neurons, read-out: Activity; outline: as §2
[21] = Cytotoxicity against rat Sprague-Dawley Cerebral cortex neuron assessed as cell viability at 50 uM incubated for 24 hrs by MTT assay relative to control; type: tissue-based; details: cerebral cortex neurons, read-out: Activity; outline: as §2
[22] = Antioxidant activity in Sprague-Dawley rat Cerebral cortex neuron assessed as total oxidative stress level by measuring H2O2 equivalents at 50 uM after 24 hrs (reference value: 2.3 +/- 0.3 umol/L); type: functional; outline: as §1
[23] = Antioxidant activity in Sprague-Dawley rat Cerebral cortex neuron assessed as total antioxidant capacity by measuring trolox equivalents at 50 uM after 24 hrs; type: functional; outline: as §1
[24] = Antioxidant activity in Sprague-Dawley rat Cerebral cortex neuron assessed as total oxidative stress level by measuring H2O2 equivalents at 0.1 uM after 24 hrs (reference value: 2.3 +/- 0.3 umol/L); type: functional; outline: as §1
[25] = target: Sigma non-opioid intracellular receptor 1 (Cavia porcellus, UniProt Q60492); experiment: Displacement of [3H]-(+)-pentazocine from sigma1 receptor in guinea pig brain membrane incubated for 150 mins by liquid scintillation counting method; type: cell membranes
Outline: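 Guinea pig brain membranes (500 µg protein) in 50 mM Tris-HCl pH 7.4 with 3 nM [3H]-(+)-pentazocine. […] Incubated 150 min at 37 °C, then filtered on PEI-soaked GF/B filters and counted by scintillation. Ki obtained by EBDA/LIGAND; three determinations.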

Cavia porcellus = species on record: Cavia porcellus; experiment: Selectivity ratio of Ki for displacement of [3H]-DTG from sigma2 receptor in guinea pig brain membrane to Ki for displacement of [3H]-(+)-pentazocine from sigma1 receptor in guinea pig brain membrane; type: cell membranes
[26] = Displacement of [3H]-DTG from Sigma 2 receptor in guinea pig brain membrane incubated for 120 mins in presence of sigma1 blocker (+)-SKF-10047 by liquid scintillation counting method; type: cell membranes, Cavia porcellus
Mus musculus [27] = experiment: In vivo agonist activity at sigma 1 receptor in Swiss […] mouse assessed as modulation of morphine-induced analgesic effect by measuring tail flick latency at 1 mg/kg, ip preincubated for 45 mins followed by morphine treatment after 90 mins by radiant heat tail-flick method; type: functional, organism-based; details: time 135.0 min
Mus musculus [28] = experiment: In vivo agonist activity at sigma 1 receptor in Swiss […] mouse assessed as modulation of morphine-induced analgesic effect by measuring tail flick latency at 1 mg/kg, ip measured after 90 mins by radiant heat tail-flick method; type: functional, organism-based

Sequence of Sigma non-opioid intracellular receptor 1 (Q60492 whole entry): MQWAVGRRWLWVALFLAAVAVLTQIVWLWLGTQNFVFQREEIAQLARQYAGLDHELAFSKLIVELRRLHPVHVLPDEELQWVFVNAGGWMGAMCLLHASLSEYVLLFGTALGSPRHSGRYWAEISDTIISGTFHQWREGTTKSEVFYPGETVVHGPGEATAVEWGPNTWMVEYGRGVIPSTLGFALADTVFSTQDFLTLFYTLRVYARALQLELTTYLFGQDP

| Structure (SMILES) | TAC [1] | viability at 24 h, 10 µM [2] | Activity [3] | Activity [4] | Activity [5] | Activity [6] | viability at 24 h, 0.1 µM [7] | viability at 24 h, 100 µM [8] | TAC [9] | Activity [10] | Activity [11] | TAC [12] | Activity [13] | Activity [14] | TAC [15] | TAC [16] | viability at 24 h, 25 µM [17] | Activity [18] | Activity [19] | viability at 24 h, 1 µM [20] | other results |
| --- | --- | --- | --- | --- | --- | --- | --- | --- | --- | --- | --- | --- | --- | --- | --- | --- | --- | --- | --- | --- | --- |
| O=C1O[C@H]([C@@H](O)CO)C(O)=C1O [ASCORBIC ACID] | 26.9 mmol/L |  |  |  |  |  |  |  |  |  |  |  |  |  |  |  |  |  |  |  |  |
| CO[C@@]12[C@H](COC(N)=O)C3=C(C(=O)C(C)=C(N)C3=O)N1C[C@@H]1N[C@@H]12 [MITOMYCIN] |  | 46.1% | 2.23 mU/ml |  |  |  |  |  |  |  |  |  |  |  |  |  |  |  |  |  |  |
| O=C(O)CCCC[C@@H]1CCSS1 [THIOCTIC ACID] | 10.9 mmol/L | 98.1% | 0.28 mU/ml | 0.27 mU/ml | 0.27 mU/ml | 0.4 µmol/L | 98.6% | 95.9% | 10.7 mmol/L | 0.28 mU/ml | 0.29 mU/ml | 11.2 mmol/L | 0.29 mU/ml | 0.5 µmol/L | 10.5 mmol/L | 13.5 mmol/L | 97.2% | 0.5 µmol/L | 0.4 µmol/L | 97.9% | viability at 24 h, 50 µM [21]: 96.4%; Activity [22]: 0.5 µmol/L; TAC [23]: 12.1 mmol/L; Activity [24]: 0.4 µmol/L |
| O=C(CCCC[C@@H]1CCSS1)N1CCN(Cc2ccccc2)CC1 | 10.8 mmol/L | 96.5% | 0.32 mU/ml | 0.3 mU/ml | 0.3 mU/ml | 0.4 µmol/L | 98.5% | 95.8% | 10.2 mmol/L | 0.32 mU/ml | 0.32 mU/ml | 13 mmol/L | 0.3 mU/ml | 0.5 µmol/L | 10.5 mmol/L | 11.2 mmol/L | 96.6% | 0.5 µmol/L | 0.4 µmol/L | 98.7% | Ki [25]: 6.1 nM; Ratio Ki (Cavia porcellus): 204; Ki [26]: 1240 nM; viability at 24 h, 50 µM [21]: 95.7%; Activity [22]: 0.4 µmol/L; TAC [23]: 12.8 mmol/L; Activity [24]: 0.5 µmol/L |
| O=C(CCCC[C@@H]1CCSS1)OC1CCN(Cc2ccccc2)CC1 | 10.9 mmol/L | 96.4% | 0.3 mU/ml | 0.3 mU/ml | 0.32 mU/ml | 0.5 µmol/L | 100% | 96.2% | 10.9 mmol/L | 0.28 mU/ml | 0.32 mU/ml | 11.3 mmol/L | 0.34 mU/ml | 0.4 µmol/L | 10.7 mmol/L | 11 mmol/L | 96.6% | 0.5 µmol/L | 0.4 µmol/L | 98.7% | Ki [25]: 17.7 nM; Ratio Ki (Cavia porcellus): 106; Activity (Mus musculus [27]): Active; Ki [26]: 1870 nM; viability at 24 h, 50 µM [21]: 97.4%; Activity [22]: 0.5 µmol/L; Activity (Mus musculus [28]): inactive; TAC [23]: 10.9 mmol/L; Activity [24]: 0.4 µmol/L |
